How the values were obtained:
[1] = target: T1, ATP-dependent translocase ABCB1 (Homo sapiens, UniProt P08183); test: Reversal of human MDR1-mediated rhodamine 123 uptake in mouse L5178Y cells assessed as fluorescence activity ratio at 1 µM by flow cytometry relative to non p-gp expressing parental cell line
[2] = target: T1, ATP-dependent translocase ABCB1; test: Reversal of human MDR1-mediated rhodamine 123 uptake in mouse L5178Y cells assessed as fluorescence activity ratio at 10 mM by flow cytometry relative to non p-gp expressing parental cell line; type: cell-based; details: in the assay text read “10 µM” for “10 mM”
In short: (§1)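 Mouse T-lymphoma L5178Y parental and retrovirally transfected P-gp-expressing L5178Y mdr cells were grown in McCoy's 5A with 10% heat-inactivated horse serum and 2 mM L-glutamine; the mdr line was precultured with 60 ng/mL colchicine. Cells (2 × 10^6/mL, serum-free) were preincubated with inhibitor 10 min at rt, then given rhodamine 123 for 20 min at 37 °C. They were washed twice and resuspended in PBS. Uptake was read by flow cytometry (1 × 10^4 cells). FAR is the mdr/parental quotient, each corrected by inhibitor-free controls.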

[3] = target: T1, ATP-dependent translocase ABCB1; test: Reversal of human MDR1-mediated rhodamine 123 uptake in mouse L5178Y cells assessed as fluorescence activity ratio at 20 umol by flow cytometry relative to non p-gp expressing parental cell line; type: cell-based
In short: as §1

L5178Y = test: Cytotoxicity against mouse L5178Y cells at 20 umol by flow cytometric analysis; type: cell-based

T1 sequence (P08183 whole entry): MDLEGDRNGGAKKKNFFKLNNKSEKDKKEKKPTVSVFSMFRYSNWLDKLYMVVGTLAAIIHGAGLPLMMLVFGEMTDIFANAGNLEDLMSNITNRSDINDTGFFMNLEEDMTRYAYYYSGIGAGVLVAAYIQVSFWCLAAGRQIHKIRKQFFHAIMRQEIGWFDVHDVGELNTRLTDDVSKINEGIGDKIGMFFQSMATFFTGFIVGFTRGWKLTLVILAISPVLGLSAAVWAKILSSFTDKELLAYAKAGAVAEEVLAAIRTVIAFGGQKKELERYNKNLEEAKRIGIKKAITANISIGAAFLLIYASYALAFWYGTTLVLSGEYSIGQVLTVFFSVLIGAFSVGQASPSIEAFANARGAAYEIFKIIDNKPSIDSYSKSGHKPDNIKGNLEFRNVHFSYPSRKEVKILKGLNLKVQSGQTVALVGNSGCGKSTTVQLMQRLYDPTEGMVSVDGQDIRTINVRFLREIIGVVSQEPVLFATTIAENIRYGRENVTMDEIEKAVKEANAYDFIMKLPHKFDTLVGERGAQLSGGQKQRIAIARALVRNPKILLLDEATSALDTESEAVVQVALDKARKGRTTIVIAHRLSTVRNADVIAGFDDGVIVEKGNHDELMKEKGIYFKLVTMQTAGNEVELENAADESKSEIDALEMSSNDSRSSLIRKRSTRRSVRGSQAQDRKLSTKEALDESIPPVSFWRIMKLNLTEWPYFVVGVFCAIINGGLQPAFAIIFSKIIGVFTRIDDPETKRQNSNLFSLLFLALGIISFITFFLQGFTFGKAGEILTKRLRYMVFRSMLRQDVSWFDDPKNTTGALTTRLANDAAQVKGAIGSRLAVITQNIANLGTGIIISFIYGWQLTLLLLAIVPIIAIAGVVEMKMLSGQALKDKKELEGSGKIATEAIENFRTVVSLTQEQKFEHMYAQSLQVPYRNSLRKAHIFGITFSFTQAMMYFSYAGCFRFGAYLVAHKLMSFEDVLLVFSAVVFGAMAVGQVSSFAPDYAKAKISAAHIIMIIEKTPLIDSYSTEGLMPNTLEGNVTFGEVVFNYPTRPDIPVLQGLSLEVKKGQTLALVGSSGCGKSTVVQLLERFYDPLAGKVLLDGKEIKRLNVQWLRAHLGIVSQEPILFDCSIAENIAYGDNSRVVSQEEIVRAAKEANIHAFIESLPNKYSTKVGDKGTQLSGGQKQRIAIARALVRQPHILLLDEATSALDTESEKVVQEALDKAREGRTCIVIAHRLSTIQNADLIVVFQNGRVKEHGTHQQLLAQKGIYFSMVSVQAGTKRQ

Molecule COC(=O)c1c(-c2ccccc2)ccn(Cc2ccccc2)c1=O has a Ratio [1] of 1.06 and a Ratio [2] of 1.74.
In the case of COC(=O)c1c(Cc2ccccc2)ccn(Cc2ccccc2)c1=O, the Ratio [1] is reported as 1.09 and the Ratio [2] is reported as 1.68.
With COC(=O)c1c(-c2ccccc2C)ccn(Cc2ccccc2)c1=O the Ratio [1] was 1.1 and the Ratio [2] was 1.51.
In the case of COC(=O)c1c(-c2ccc(C)cc2)ccn(Cc2ccccc2)c1=O, the Ratio [1] is reported as 0.94 and the Ratio [2] is reported as 1.75.
Work on COC(=O)c1c(-c2ccc(OC)cc2)ccn(Cc2ccccc2)c1=O yielded a Ratio [1] of 0.94 and a Ratio [2] of 1.91.
N#Cc1c(-c2ccccc2)ccn(Cc2ccccc2)c1=O showed a Ratio [1] of 0.99 and a Ratio [2] of 1.71.
N#Cc1c(Cc2ccccc2)ccn(Cc2ccccc2)c1=O showed a Ratio [1] of 1.06 and a Ratio [2] of 1.63.
Cc1ccccc1-c1ccn(Cc2ccccc2)c(=O)c1C#N gave a Ratio [1] of 1.05 and a Ratio [2] of 1.83.
With Cc1ccc(-c2ccn(Cc3ccccc3)c(=O)c2C#N)cc1 the Ratio [1] was 0.98 and the Ratio [2] was 1.56.
COc1ccccc1-c1ccn(Cc2ccccc2)c(=O)c1C#N showed a Ratio [1] of 1.29, a Ratio [2] of 2.16 and a Ratio [3] of 3.3. The Activity (L5178Y) was “Non-toxic”.
For COc1ccc(-c2ccn(Cc3ccccc3)c(=O)c2C#N)cc1, the Ratio [1] was 1.05, the Ratio [2] was 1.35 and the Activity (L5178Y) was “Non-toxic”.
O=C(OCc1ccccc1)c1c(-c2ccccc2)ccn(Cc2ccccc2)c1=O gave a Ratio [1] of 1.22 and a Ratio [2] of 2.59.
In the case of COc1ccc(CCN(C)CCCC(C#N)(c2ccc(OC)c(OC)c2)C(C)C)cc1OC (centres undefined) [VERAPAMIL], the Ratio [1] is reported as 0.89 and the Ratio [2] is reported as 2.94.
